Laboratory results reported in ChEMBL document CHEMBL2086333, “Albopunctatone, an antiplasmodial anthrone-anthraquinone from the Australian ascidian Didemnum albopunctatum” (J Nat Prod, 2012).
Activity calls are given as the source filed them. The calls are words filed in the database; no cut-off is given here.

Experiments:
[1] = Selectivity index, ratio of cytotoxicity against human HEK293 cells to IC50 for chloroquine-sensitive Plasmodium falciparum 3D7; type: toxicity, cell-based; conditions: read-out: Selectivity Index
HEK293 = experiment: Toxicity against human HEK293 cells at =<40 uM incubated for 72 hrs by resazurin dye reduction assay; type: cell-based; conditions: hek293, 72 h
Procedure, shortened: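 HEK293 adherent cells, compound exposure 72 h at 37 °C, 5% CO2, highest concentration 40 μM. Supernatant replaced with 10% Presto Blue in DMEM plus 2 mM glutamax, 3 h, fluorescence 530/595 nm. % inhibition scaled between >10% DMSO or 20 μM puromycin (100%) and 0.4% DMSO (0%). Triplicate. IC50 by variable-slope nonlinear regression.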

[2] = Toxicity against human MDA-M cells at =<40 uM incubated for 72 hrs by resazurin dye reduction assay; type: cell-based
Procedure, shortened: (§1)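 Adherent cancer cells seeded according to growth rate, compound exposure 72 h at 37 °C, 5% CO2, highest concentration 40 μM. Resazurin at 600 μM final, 4 h, fluorescence 530/595 nm. % growth inhibition scaled between >10% DMSO or 20 μM puromycin (100%) and 0.4% DMSO (0%). Triplicate. IC50 by variable-slope nonlinear regression on log dose.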

[3] = Selectivity index, ratio of cytotoxicity against human MDA-M cells to IC50 for chloroquine-sensitive Plasmodium falciparum 3D7; type: toxicity, cell-based; conditions: read-out: Selectivity Index
[4] = Selectivity index, ratio of cytotoxicity against human BT474 cells to IC50 for chloroquine-sensitive Plasmodium falciparum 3D7; type: toxicity, cell-based, BT-474; conditions: read-out: Selectivity Index
[5] = test system: Trypanosoma brucei brucei; experiment: Antitrypanosomal activity against Trypanosoma brucei brucei up to 40 uM incubated for 48 hrs by Alamar Blue assay; type: functional, organism-based
Procedure, shortened: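 T. b. brucei at 2000 cells/mL in HMI-9 with 10% FCS and penicillin/streptomycin, preincubated 24 h. Compound in DMSO prediluted 1:20 in supplemented DMEM, tested up to 40 μM, 48 h at 37 °C, 5% CO2. Alamar Blue added, 2 h under the same conditions then 22 h RT. Fluorescence ex 535/em 590 nm.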

[6] = Selectivity index, ratio of cytotoxicity against human BxPC3 cells to IC50 for chloroquine-sensitive Plasmodium falciparum 3D7; type: toxicity, cell-based, BXPC-3; conditions: read-out: Selectivity Index
BT-474 [7] = experiment: Toxicity against human BT474 cells at =<40 uM incubated for 72 hrs by resazurin dye reduction assay; type: cell-based; conditions: bt-474, 72 h; procedure, shortened: as §1
[8] = Toxicity against human SU8686 cells at =<40 uM incubated for 72 hrs by resazurin dye reduction assay; type: cell-based; conditions: su.86.86, 72 h; procedure, shortened: as §1
[9] = Selectivity index, ratio of cytotoxicity against human MCF10A cells to IC50 for chloroquine-sensitive Plasmodium falciparum 3D7; type: toxicity, cell-based, MCF-10A; conditions: read-out: Selectivity Index
BXPC-3 [10] = experiment: Toxicity against human BxPC3 cells at =<40 uM incubated for 72 hrs by resazurin dye reduction assay; type: cell-based; conditions: bxpc-3, 72 h; procedure, shortened: as §1
Plasmodium falciparum [11] = experiment: Antimalarial activity against chloroquine-resistant Plasmodium falciparum Dd2 assessed as reduction in parasite replication incubated for 72 hrs; conditions: Dd2, 72 h
[12] = Selectivity index, ratio of cytotoxicity against human PANC1 cells to IC50 for chloroquine-sensitive Plasmodium falciparum 3D7; type: toxicity, cell-based, PANC-1; conditions: read-out: Selectivity Index
MCF-10A = experiment: Toxicity against human MCF10A cells at =<40 uM incubated for 72 hrs by resazurin dye reduction assay; type: cell-based; procedure, shortened: as §1
PANC-1 [13] = experiment: Toxicity against human PANC1 cells at =<40 uM incubated for 72 hrs by resazurin dye reduction assay; type: cell-based; conditions: panc-1, 72 h; procedure, shortened: as §1
[14] = Selectivity index, ratio of cytotoxicity against human SU8686 cells to IC50 for chloroquine-sensitive Plasmodium falciparum 3D7; type: toxicity, cell-based; conditions: read-out: Selectivity Index
Plasmodium falciparum [15] = experiment: Antimalarial activity against chloroquine-sensitive Plasmodium falciparum 3D7 assessed as reduction in parasite replication incubated for 72 hrs; conditions: 3D7, 72 h
Plasmodium falciparum [16] = experiment: Antimalarial activity against chloroquine-sensitive Plasmodium falciparum 3D7 assessed as reduction in parasite replication at 40 uM incubated for 72 hrs
Plasmodium falciparum [17] = experiment: Antimalarial activity against chloroquine-resistant Plasmodium falciparum Dd2 assessed as reduction in parasite replication at 40 uM incubated for 72 hrs
[18] = Growth inhibition of human HEK293 cells at 20 uM incubated for 72 hrs by resazurin dye reduction assay; type: cell-based; conditions: read-out: GI
[19] = Growth inhibition of human MCF10A cells at 20 uM incubated for 72 hrs by resazurin dye reduction assay; type: cell-based, MCF-10A; conditions: read-out: GI
[20] = Growth inhibition of human MDA-M cells at 20 uM incubated for 72 hrs by resazurin dye reduction assay; type: functional; conditions: read-out: GI
PANC-1 [21] = experiment: Growth inhibition of human PANC1 cells at 20 uM incubated for 72 hrs by resazurin dye reduction assay; type: functional; conditions: PANC-1, 72 h, read-out: GI
BT-474 [22] = experiment: Growth inhibition of human BT474 cells at 20 uM incubated for 72 hrs by resazurin dye reduction assay; type: functional; conditions: BT-474, 72 h, read-out: GI
[23] = Growth inhibition of human SU8686 cells at 20 uM incubated for 72 hrs by resazurin dye reduction assay; type: functional; conditions: SU.86.86, 72 h, read-out: GI
BXPC-3 [24] = experiment: Growth inhibition of human BxPC3 cells at 20 uM incubated for 72 hrs by resazurin dye reduction assay; type: functional; conditions: BXPC-3, 72 h, read-out: GI

Structure (SMILES) | Activity (HEK293) | Activity [2] | Activity [5] | Activity (BT-474 [7]) | Activity [8] | Activity (BXPC-3 [10]) | Activity (MCF-10A) | Activity (PANC-1 [13]) | IC50 (Plasmodium falciparum [15]) [nM] | further results
O=C1c2cccc(O)c2C(=O)c2c1ccc(C1(O)c3cccc(O)c3C(=O)c3c(O)cccc31)c2O [ALBOPUNCTATONE] | Non-toxic | Non-toxic | inactive | Non-toxic | Non-toxic | Non-toxic | Non-toxic | Non-toxic | 4400 | selectivity ratio [1]: > 9.1; selectivity ratio [3]: > 9.1; selectivity ratio [4]: > 9.1; selectivity ratio [6]: > 9.1; selectivity ratio [9]: > 9.1; IC50 (Plasmodium falciparum [11]): 5300 nM; selectivity ratio [12]: > 9.1; selectivity ratio [14]: > 9.1
C[C@@H]1CC[C@H]2[C@@H](C)C(=O)O[C@@H]3O[C@@]4(C)CC[C@@H]1[C@]32OO4 [ARTEMISININ] |  |  |  |  |  |  |  |  | 7.2 | 
O=C1c2cccc(O)c2C(=O)c2c(O)cccc21 [DANTHRON] | Non-toxic | Non-toxic | inactive | Non-toxic | Non-toxic | Non-toxic | Non-toxic | Non-toxic |  | Activity (Plasmodium falciparum [16]): inactive; Activity (Plasmodium falciparum [17]): inactive
COc1ccc(C[C@H](N)C(=O)N[C@H]2[C@@H](O)[C@H](n3cnc4c(N(C)C)ncnc43)O[C@@H]2CO)cc1 [PUROMYCIN] |  |  |  |  |  |  |  |  | 89 | inhibition at 72 h, 20 µM [18]: 100%; inhibition at 72 h, 20 µM [19]: 100%; inhibition of growth at 20 µM [20]: 100%; inhibition of growth at 20 µM (PANC-1 [21]): 100%; inhibition of growth at 20 µM (BT-474 [22]): 100%; inhibition of growth at 20 µM [23]: 100%; inhibition of growth at 20 µM (BXPC-3 [24]): 100%
